Laboratory results: article PMC4024982 (International Journal of Nanomedicine, 2014)

How the values were obtained:
Assay type in all cases: in vivo, Sprague Dawley rats
[1] = tested on: rat knee osteoarthritis model; experiment: Micro-CT analysis of OA knee joints; conditions: 6 weeks after injection
Procedure, shortened: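 Hind limbs from OA rats (female, 12-week-old SD; ACL/MCL transection with medial meniscectomy) given 0.2 mL intra-articular injection 3 weeks post-surgery, or left uninjected. Harvested 6 weeks post-injection and formalin-fixed. Micro-CT: 80 kVp, 500 μA, 0.21 s scan, 30 calibrations, 30.74 mm fields of view. BMD measured at the lateral femoral condyle. OA graded semiquantitatively by osteophytes and joint destruction.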

[2] = tested on: caspase-8; experiment: Immunofluorescence staining of knee joint sections; conditions: 6 weeks after injection; diffuse positive staining in control
Procedure, shortened: (§1)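 OA knees in female 12-week-old SD rats (ACL/MCL transection plus medial meniscectomy), injected intra-articularly with 0.2 mL at 3 weeks post-surgery, uninjected controls. Joints harvested 6 weeks post-injection and formalin-fixed. Sections immunostained for MMP-9, caspase-8, TIMP-1 and collagen II using Alexa Fluor 488/594 secondary antibodies, DAPI counterstain, then examined by fluorescence microscopy.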

[3] = tested on: rat knee osteoarthritis model; experiment: Histological analysis, modified Mankin scoring; conditions: 6 weeks after injection; scale 0–4; negative control 2.5±0.3
[4] = tested on: TIMP-1; experiment: Immunofluorescence staining of knee joint sections; conditions: 6 weeks after injection; diffuse positive staining in control
Procedure, shortened: as §1

Substance: Ac-KLDLKLDLKLDL-NH2 [SAP, Ac-KLDLKLDLKLDL-NH2]
- bone mineral density (lateral femoral condyle, micro-CT) ([1]; control 1,067.0±12.2): 1,033.3±17.4
- Number of animals in each osteoarthritis grade: Grade 1 ([1]; micro-CT): 1
- Number of animals in each osteoarthritis grade: Grade 2 ([1]; micro-CT): 0
- Number of animals in each osteoarthritis grade: Grade 3 ([1]; micro-CT): 2
- Number of animals in each osteoarthritis grade: Grade 4 ([1]; micro-CT): 1
- caspase-8 immunofluorescence staining [2]: decreased expression
- Alcian blue staining component of modified Mankin score (proteoglycan content) [3]: 0.5±0.3
- TIMP-1 immunofluorescence staining [4]: decreased expression
